Calls of active or inactive are those of the source. The rule behind the calls is not given here.

Test [1] deals with Apoptosis regulator Bcl-2 (Homo sapiens, UniProt P10415). The experiment in a line: Displacement of FAM-Bim peptide from human Bcl2 by fluorescence polarization assay.
Test [2] concerns the target Induced myeloid leukemia cell differentiation protein Mcl-1 (Homo sapiens, UniProt Q07820). The test can be described thus: Displacement of FAM-Bim peptide from human Mcl1 by fluorescence polarization assay. The essentials: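 Compound added from DMSO, 4 h incubation, polarization at ex 485/em 530 nm. IC50 by nonlinear least-squares fit; Ki from the FP equation.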
Test [3] deals with MDA-MB-231. The test can be described thus: Growth inhibition of human MDA-MB-231 cells after 4 days by WST-based assay. The format is functional, cell-based. The settings on record: MDA-MB-231, 96 h. The essentials:
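Cells seeded at 3-4 × 10^3/well together with graded compound concentrations and cultured 4 days. WST-8 added at 10% final, then 2-3 h at 37°C. Absorbance read at 450 nm. IC50 = 50% growth inhibition relative to untreated cells.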

Test [4] concerns MDA-MB-231. The experiment in a line: Induction of apoptosis in human MDA-MB-231 cells at 1 uM after 3 days by Annexin V/propidium iodide staining.
Test [5] relates to MDA-MB-231. The test can be described thus: Induction of apoptosis in human MDA-MB-231 cells at 0.5 uM after 3 days by Annexin V/propidium iodide staining-based flow cytometry.
Test [6] concerns MDA-MB-231. The experiment in a line: Induction of apoptosis in human MDA-MB-231 cells after 3 days by Annexin V/propidium iodide staining-based flow cytometry.

Chain of Apoptosis regulator Bcl-2 (P10415 whole entry): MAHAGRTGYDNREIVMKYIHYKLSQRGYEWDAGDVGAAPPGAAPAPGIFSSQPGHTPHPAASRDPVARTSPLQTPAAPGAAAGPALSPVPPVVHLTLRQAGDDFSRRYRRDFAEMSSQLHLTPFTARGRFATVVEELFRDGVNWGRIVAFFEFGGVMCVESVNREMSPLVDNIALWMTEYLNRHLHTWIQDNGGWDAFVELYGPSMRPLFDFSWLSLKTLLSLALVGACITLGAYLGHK
Chain of Induced myeloid leukemia cell differentiation protein Mcl-1 (Q07820 whole entry): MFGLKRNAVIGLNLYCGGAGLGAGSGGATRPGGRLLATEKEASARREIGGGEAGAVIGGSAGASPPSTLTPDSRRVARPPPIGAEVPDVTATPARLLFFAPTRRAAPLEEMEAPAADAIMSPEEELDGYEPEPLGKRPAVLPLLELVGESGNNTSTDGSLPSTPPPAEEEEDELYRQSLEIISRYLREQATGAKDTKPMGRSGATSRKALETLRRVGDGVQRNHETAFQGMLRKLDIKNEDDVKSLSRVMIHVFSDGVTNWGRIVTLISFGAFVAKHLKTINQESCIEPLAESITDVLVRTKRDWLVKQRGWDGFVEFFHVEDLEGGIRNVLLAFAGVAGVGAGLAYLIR

On to `Cc1cc(=O)c2c(O)c(O)c(O)c(CC(C)C)c2o1`, for which the inhibition constant Ki worked out at 730 nM in test [1] and 1690 nM in test [2]. This compound came in with an IC50 in the test with MDA-MB-231 [3] of 30000 nM.
With `COc1c(OC)c(OC)c2c(=O)c(-c3ccc(-c4c(C)oc5c(CC(C)C)c(OC)c(OC)c(OC)c5c4=O)cc3)c(C)oc2c1CC(C)C`, the outcome in test [1] and in test [2] was inactive. In addition, in the test with MDA-MB-231 [3], the IC50 is over 100000 nM.
As for `Cc1oc2c(CC(C)C)c(O)c(O)c(O)c2c(=O)c1-c1ccc(-c2c(C)oc3c(CC(C)C)c(O)c(O)c(O)c3c2=O)cc1`, the Ki in test [1] turned out to be 17 nM; in test [2], 18 nM. The Activity is 64.4% in the test on MDA-MB-231 [4], 24.5% in the test with MDA-MB-231 [5] and “Dose-dependent effect” in the test on MDA-MB-231 [6]. The compound further gave an IC50 with MDA-MB-231 [3] of 110 nM.
Regarding `Cc1oc2c(CC(C)C)c(O)c(O)c(O)c2c(=O)c1-c1ccccc1`, the figures for the Ki in test [1] and in test [2] were 340 nM and 400 nM, respectively. Moreover, in the test on MDA-MB-231 [3], the IC50 is 5300 nM.
As for `Cc1cc2c(C(C)C)c(O)c(O)c(C=O)c2c(O)c1-c1c(C)cc2c(C(C)C)c(O)c(O)c(C=O)c2c1O` [GOSSYPOL], the Ki in test [2] is 280 nM. Also, in the test on MDA-MB-231 [3], 1900 nM corresponded to half-maximal inhibition (IC50).

Source of the values: ChEMBL document CHEMBL1145403, “Structure-based design of flavonoid compounds as a new class of small-molecule inhibitors of the anti-apoptotic Bcl-2 proteins” (J Med Chem, 2007).
